Measured values reported in ChEMBL document CHEMBL1177650, “Synthesis, structural elucidation and in vitro antiparasitic activity against Trypanosoma cruzi and Leishmania chagasi parasites of novel tetrahydro-1-benzazepine derivatives” (Bioorg Med Chem, 2010).
pIC50: −log10 of the molar value.

Legend:
[1] = Cytotoxicity against african green monkey Vero cells after 72 hrs by MTT assay; assay type: cell-based; details: chlorocebus sabaeus
In short: (§1)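 Vero or transformed THP-1 cells incubated with compound (0.3–300 μM) 72 h at 37 °C, 5% CO2; untreated controls. MTT read-out, formazan OD at 580 nm; % cytotoxicity = 100 × (OD control − OD treated)/OD control. CC50/CC90 by sigmoidal regression; triplicates, repeated twice. DMSO stocks 100× concentrated, diluted in medium.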

Trypanosoma cruzi [2] = assay: Antitrypanosomal activity against Trypanosoma cruzi 320I01 epimastigotes after 72 hrs by haemocytometry; assay type: functional, organism-based; details: 320I01, 72 h
In short: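 Late-phase T. cruzi epimastigotes cultured in LIT medium with hiFCS at 28 °C; threefold serial dilutions (0.3–100 μM) for 72 h at 28 °C, untreated controls. Parasites counted in a haemocytometer; IC50/IC90 by sigmoidal regression; each concentration in triplicate, two experiments.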

[3] = Selectivity index, CC50 for african green monkey Vero cells to IC50 for Trypanosoma cruzi 320I01 epimastigote; assay type: functional
In short: (§2)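 Selectivity index computed as CC50 in Vero cells divided by IC50 against the T. cruzi stage named in the line.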

Trypanosoma cruzi [4] = assay: Antitrypanosomal activity against Trypanosoma cruzi 320I01 amastigotes infected in african green monkey Vero cells after 5 days by Giemsa staining; assay type: functional, organism-based; details: 320I01, Vero, 120 h
In short: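 Vero cells (RPMI, 5% hiSBF, 37 °C, 5% CO2) infected 24 h with tissue-derived T. cruzi trypomastigotes at parasite:cell 10:1. Compound dilutions (top 100 μM) applied 5 days at 37 °C, 5% CO2, medium changed once at day 3. Infected cells scored per 300 cells on methanol-fixed Giemsa preparations; IC50/IC90 by sigmoidal regression; triplicates, two experiments.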

[5] = Selectivity index, CC50 for african green monkey Vero cells to IC50 for Trypanosoma cruzi 320I01 amastigotes; assay type: functional; in short: as §2
Leishmania chagasi [6] = assay: Antileishmanial activity against Leishmania chagasi MHOM/BR/74/PP75 promastigotes after 72 hrs by haemocytometry; assay type: functional, organism-based; details: MHOM/BR/74/PP75, 72 h
In short: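 Late-phase L. chagasi promastigotes, grown at 28 °C in RPMI 1640 with hemin, HEPES and 10% hiSBF, exposed to threefold serial dilutions (0.3–100 μM) for 72 h at 28 °C; untreated controls. Growth inhibition from haemocytometer counts; IC50/IC90 by sigmoidal regression; triplicates, repeated twice.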

[7] = Cytotoxicity against human THP1 cells after 72 hrs by MTT assay; assay type: cell-based; details: THP-1 cells; in short: as §1
[8] = Selectivity index, CC50 for human THP1 cells to IC50 for Leishmania chagasi MHOM/BR/74/PP75 promastigotes; assay type: functional, THP-1
In short: (§3)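 Selectivity index computed as CC50 in THP-1 cells divided by IC50 against the L. chagasi stage named in the line.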

Leishmania chagasi [9] = assay: Antileishmanial activity against Leishmania chagasi MHOM/BR/74/PP75 amastigotes infected in human THP1 cells after 5 days by Giemsa staining; assay type: functional, organism-based; details: MHOM/BR/74/PP75, THP-1, 120 h
In short: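 THP-1 cells (RPMI, 5% hiSBF, 37 °C, 5% CO2) transformed, then infected 24 h with late-phase L. chagasi promastigotes at parasite:cell 10:1. Treated with compound dilutions (top 100 μM) 5 days at 37 °C, 5% CO2, medium changed once after 3 days. Infected cells counted per 300 cells on methanol-fixed Giemsa slides; IC50/IC90 by sigmoidal regression; triplicates, repeated twice.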

[10] = Selectivity index, CC50 for human THP1 cells to IC50 for Leishmania chagasi MHOM/BR/74/PP75 amastigotes; assay type: functional, THP-1; in short: as §3

Row | Structure (SMILES) | pIC50 (Trypanosoma cruzi [2]) | IC90 (Trypanosoma cruzi [2]) | pIC50 (Trypanosoma cruzi [4]) | IC90 (Trypanosoma cruzi [4]) | pIC50 (Leishmania chagasi [6]) | IC90 (Leishmania chagasi [6]) | pIC50 (Leishmania chagasi [9]) | IC90 (Leishmania chagasi [9]) | CC50 at 72 h [1] | CC90 at 72 h [1] | Selectivity Index [3] | Selectivity Index [5] | CC50 at 72 h [7] | CC90 at 72 h [7] | Selectivity Index [8] | Selectivity Index [10]
1 | O[C@@H]1Cc2ccccc2N[C@H](c2ccc(Cl)cc2)C1 (relative stereo) | 4.18 | > 100 µM | 4.38 | > 100 µM | 4.17 | > 100 µM | < 4.00 | > 100 µM | > 300 µM | > 300 µM | >4 | >7 | 114 µM | > 300 µM | 1.68 | >1
2 | O[C@@H]1Cc2ccccc2N[C@H](c2ccccc2Cl)C1 (relative stereo) | 4.30 | > 100 µM | < 4.00 | > 100 µM | 4.07 | > 100 µM | < 4.00 | > 100 µM | > 300 µM | > 300 µM | >6 | >3 | > 300 µM | > 300 µM | >3 | >3
3 | Fc1cccc(Cl)c1[C@@H]1C[C@@H]2Cc3cc(Cl)ccc3N1O2 (relative stereo) | 4.32 | > 100 µM | < 4.00 | > 100 µM | < 4.00 | > 100 µM | < 4.00 | > 100 µM | > 300 µM | > 300 µM | >6 | >3 | > 300 µM | > 300 µM | >3 | >3
4 | O[C@@H]1Cc2cc(OC(F)(F)F)ccc2N[C@H](c2ccccc2)C1 (relative stereo) | 4.58 | 60.4 µM | < 4.00 | > 100 µM | 4.45 | 43.2 µM | < 4.00 | > 100 µM | 124 µM | 263 µM | 4.64 | >1 | 104 µM | > 300 µM | 2.92 | >1

Now from value to compound, other results behind:

Row | pIC50 (Trypanosoma cruzi [2]) | IC90 (Trypanosoma cruzi [2]) | pIC50 (Trypanosoma cruzi [4]) | IC90 (Trypanosoma cruzi [4]) | pIC50 (Leishmania chagasi [6]) | IC90 (Leishmania chagasi [6]) | pIC50 (Leishmania chagasi [9]) | IC90 (Leishmania chagasi [9]) | Structure (SMILES) | CC50 at 72 h [1] | CC90 at 72 h [1] | Selectivity Index [3] | Selectivity Index [5] | CC50 at 72 h [7] | CC90 at 72 h [7] | Selectivity Index [8] | Selectivity Index [10]
5 | 4.71 | 57.8 µM | < 4.00 | > 100 µM | 4.60 | > 100 µM | < 4.00 | > 100 µM | Clc1ccccc1[C@@H]1C[C@@H]2Cc3ccccc3N1O2 (relative stereo) | 111 µM | > 300 µM | 5.71 | >1 | 110 µM | 211 µM | 4.37 | >1
6 | 4.63 | > 100 µM | 4.25 | 43.6 µM | 4.59 | 54.9 µM | < 4.00 | > 100 µM | Brc1ccc2c(c1)C[C@H]1C[C@@H](c3ccccc3)N2O1 (relative stereo) | > 300 µM | > 300 µM | >12 | >5 | > 300 µM | > 300 µM | >11 | >3
7 | 4.75 | > 100 µM | < 4.00 | > 100 µM | < 4.00 | > 100 µM | < 4.00 | > 100 µM | Fc1cccc(Cl)c1[C@@H]1C[C@@H]2Cc3ccccc3N1O2 (relative stereo) | > 300 µM | > 300 µM | >17 | >3 | > 300 µM | > 300 µM | >3 | >3
8 | 4.91 | > 100 µM | < 4.00 | > 100 µM | < 4.00 | > 100 µM | < 4.00 | > 100 µM | O[C@@H]1Cc2cc(F)ccc2N[C@H](c2ccccc2)C1 (relative stereo) | > 300 µM | > 300 µM | >24 | >3 | > 300 µM | > 300 µM | >3 | >3
9 | 4.82 | > 100 µM | < 4.00 | > 100 µM | 4.48 | 50.1 µM | < 4.00 | > 100 µM | Clc1ccc([C@@H]2C[C@@H]3Cc4cc(Cl)ccc4N2O3)cc1 (relative stereo) | > 300 µM | > 300 µM | >20 | >3 | > 300 µM | > 300 µM | >9 | >3
10 | 5.11 | 54.1 µM | < 4.00 | > 100 µM | 4.32 | > 100 µM | < 4.00 | > 100 µM | Fc1ccc2c(c1)C[C@H]1C[C@@H](c3ccccc3)N2O1 (relative stereo) | > 300 µM | > 300 µM | >39 | >3 | > 300 µM | > 300 µM | >6 | >3
